Measurements: ChEMBL document CHEMBL5512625, “Design, synthesis, and biological evaluation of first-in-class indomethacin-based PROTACs degrading SARS-CoV-2 main protease and with broad-spectrum antiviral activity” (Eur J Med Chem, 2024)
≈ marks a conversion by molar mass, not a printed value. Calls of active or inactive are those of the source. The calls are words filed in the database; no cut-off is given here.

Tests used:
[1] = Cytotoxicity against African green monkey Vero cells assessed as reduction in cell viability incubated for 72 hrs by MTT assay; assay type: toxicity, cell-based; conditions: chlorocebus sabaeus
[2] = test system: SARS-CoV-2; experiment: Antiviral activity against SARS CoV-2 NL/2020 infected in African green monkey Vero E6 cells incubated for 3 days by plaque reduction assay; assay type: functional, organism-based; conditions: Severe acute respiratory syndrome coronavirus 2, NL/2020, Vero C1008, 72 h
[3] = Cytotoxicity against African green monkey Vero cells; assay type: toxicity, cell-based; conditions: chlorocebus sabaeus
[4] = test system: SARS-CoV-2; experiment: Antiviral activity against SARS CoV-2 NL/2020; assay type: functional, organism-based; conditions: Severe acute respiratory syndrome coronavirus 2, NL/2020
[5] = test system: HEK-293T; experiment: Downregulation of PGES-2 level in HEK293T cells at 25 uM incubated for 2 to 8 hrs by Western blot analysis; assay type: functional, cell-based; conditions: Homo sapiens, time 2-8 hrs
Summary of the method: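 Uninfected 293T cells treated at 25 µM or with 0.1% DMSO and harvested at several times after treatment. Western blot with anti-PGES-2 antibody; β-actin as loading control.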

[6] = test system: Vero C1008; experiment: Downregulation of PGES-2 level in African green monkey Vero E6 cells infected with SARS CoV-2 at 25 uM pre-infected for 90 mins followed by removal of viral inoculum and subsequent addition of compound measured after 24 hrs post-infection; assay type: functional, cell-based; conditions: Chlorocebus sabaeus, time 1350.0 min
[7] = test system: MRC5; experiment: Downregulation of PGES-2 level in human MRC5 cells infected with HCoV-OC43 at 25 uM pre-infected for 90 mins followed by removal of viral inoculum and subsequent addition of compound measured after 48 hrs post-infection; assay type: functional, cell-based; conditions: time 2790.0 min
Summary of the method: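 MRC-5 cells infected with HCoV-OC43 for 90 min at 37 °C; inoculum removed, then treated at 25 µM or with 0.1% DMSO. Whole-cell lysates collected 48 h p.i. and blotted for PGES-2, normalised to β-actin.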

[8] = test system: MRC5; experiment: Downregulation of PGES-2 level in human MRC5 cells infected with HCoV-229E at 25 uM pre-infected for 90 mins followed by removal of viral inoculum and subsequent addition of compound measured after 24 hrs post-infection; assay type: functional, cell-based; conditions: time 1350.0 min
[9] = Kinetic solubility in universal buffer incubated for 90 mins by microplate shaker method; assay type: physicochemical; conditions: for solubility kinetic at 1.5 h: universal buffer, read-out: Kinetic_solubility; for Kinetic_solubility: buffer, 1.5 h, BLD = below limit of detection
Summary of the method: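 Universal buffer (45 mM each ethanolamine, NaH2PO4 and sodium acetate) at pH 7.4; compound at 100 µM final, 5% DMSO. Shaken 90 min at 25 °C, vacuum-filtered, filtrate diluted with ACN/DMSO. UV absorbance at λmax quantified against an external calibration curve (3.13–100 µM); result corrected by ×1.25.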

[10] = Chemical stability of compound in DMEM at pH 7.4 assessed as compound remaining at 1 uM measured after 24 hrs by LC-MS analysis; assay type: physicochemical; conditions: read-out: Stability
Summary of the method: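 Compound at 1 and 10 µM (0.1% DMSO) incubated at 37 °C in DMEM pH 7.4 with 10% FBS and penicillin/streptomycin. Samples at 0 and 24 h, quenched in cold acetonitrile with labetalol internal standard, analysed by LC-MS/MS; duplicates.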

[11] = Metabolic stability in human liver microsomes assessed as half life measured upto 60 mins by LC/MS-MS analysis; assay type: ADME, Microsome
Summary of the method: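 Compound at 10 µM (0.1% DMSO) pre-incubated 5 min at 37 °C with human liver microsomes (0.5 mg/mL, 10-donor pool) in 0.1 M phosphate pH 7.4. Reaction started with 1 mM NADPH. Samples at 0, 5, 15, 30 and 60 min, quenched in cold acetonitrile with labetalol, analysed by LC-MS/MS; n=3.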

[12] = test system: Vero C1008; experiment: Cytotoxicity against African green monkey Vero E6 cells assessed as reduction in cell viability incubated for 72 hrs by Alamar blue assay; assay type: toxicity, cell-based; conditions: chlorocebus sabaeus, vero c1008, 72 h
[13] = Cytotoxicity against human MRC5 cells assessed as reduction in cell viability incubated for 72 hrs by MTT assay; assay type: toxicity, cell-based
[14] = molecular target: Replicase polyprotein 1ab (Severe acute respiratory syndrome coronavirus 2, UniProt P0DTD1); experiment: Binding affinity to NT650-labeled recombinant SARS CoV-2 MPro assessed as protein stability by measuring dissociation constant by MST analysis
[15] = test system: Human coronavirus OC43; experiment: Antiviral activity against HCoV-OC43 infected in human MRC5 cells incubated for 3 days by plaque reduction assay; assay type: functional, organism-based; conditions: Betacoronavirus 1, MRC5, 72 h
[16] = test system: Human coronavirus 229E; experiment: Antiviral activity against HCoV-229E infected in human MRC5 cells incubated for 3 days by plaque reduction assay; assay type: functional, organism-based; conditions: MRC5, 72 h
[17] = test system: SARS-CoV-2; experiment: Antiviral activity against SARS CoV-2 infected in African green monkey Vero E6 cells assessed as reduction in viral replication by plaque reduction assay; assay type: functional, organism-based; conditions: Severe acute respiratory syndrome coronavirus 2
[18] = test system: SARS-CoV-2; experiment: Antiviral activity against SARS CoV-2 infected in human Calu-3 cells measured after 36 hrs; assay type: functional, organism-based; conditions: Severe acute respiratory syndrome coronavirus 2, Calu-3, 36 h
[19] = Cytotoxicity against human Calu-3 cells incubated for 72 hrs by MTT assay; assay type: toxicity, cell-based
[20] = molecular target: von Hippel-Lindau disease tumor suppressor-SARS-Cov-2 polyprotein (Severe acute respiratory syndrome coronavirus 2, UniProt P40337+P0DTD1); experiment: PROTAC activity at human VHL/virus-expressed MPro in human Calu-3 cells infected with SARS CoV-2 assessed as protein degradation incubated for 48 hrs by Western blot analysis; assay type: cell-based
Sequence of von Hippel-Lindau disease tumor suppressor-SARS-Cov-2 polyprotein (P40337 whole entry, other chains not shown): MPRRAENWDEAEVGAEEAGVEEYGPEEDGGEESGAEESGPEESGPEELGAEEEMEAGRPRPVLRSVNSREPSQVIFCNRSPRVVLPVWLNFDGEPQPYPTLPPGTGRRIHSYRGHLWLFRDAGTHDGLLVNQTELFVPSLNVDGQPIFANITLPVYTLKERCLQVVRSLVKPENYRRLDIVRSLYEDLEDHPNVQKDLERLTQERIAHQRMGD

COc1ccc2c(c1)c(CC(=O)NCCCCCCNc1cc3c(cc1F)C(=O)N(C1CCC(=O)NC1=O)C3=O)c(C)n2C(=O)c1ccc(Cl)cc1 (stereo not drawn)
CC50 at 72 h [1]: > 125 µM | EC50 [2]: > 25 µM

CC(C)(C)NC(=O)N[C@H](C(=O)N1C[C@H]2[C@@H]([C@H]1C(=O)NC(CC1CCC1)C(=O)C(N)=O)C2(C)C)C(C)(C)C (stereo partly drawn) [BOCEPREVIR]
CC50 [3]: > 500 µM | EC50 [4]: 22 µM

COc1ccc2c(c1)c(CC(=O)NCCN1CCN(C(=O)CCC(=O)N[C@H](C(=O)N3C[C@H](O)C[C@H]3C(=O)N[C@@H](C)c3ccc(-c4scnc4C)cc3)C(C)(C)C)CC1)c(C)n2C(=O)c1ccc(Cl)cc1
CC50 at 72 h [1]: > 250 µM | Activity [5]: inactive | Activity [6]: inactive | Activity [7]: inactive | Activity [8]: inactive | solubility kinetic at 1.5 h [9]: 6 µM (≈ 5.97 µg/mL) | remaining at 24 h, 1 µM [10]: > 70% | half-life [11]: > 1 h

COc1ccc2c(c1)c(CC(=O)N1CCN(CC(=O)N[C@H](C(=O)N3C[C@@H](O)C[C@H]3C(=O)N[C@@H](C)c3ccc(-c4scnc4C)cc3)C(C)(C)C)CC1)c(C)n2C(=O)c1ccc(Cl)cc1
Activity [12]: Toxic

COc1ccc2c(c1)c(CC(=O)NCCCCCCC(=O)N[C@H](C(=O)N1C[C@H](O)C[C@H]1C(=O)N[C@@H](C)c1ccc(-c3scnc3C)cc1)C(C)(C)C)c(C)n2C(=O)c1ccc(Cl)cc1
CC50 at 72 h [1]: > 200 µM | CC50 at 72 h [13]: > 250 µM | Activity [5]: inactive | Activity [6]: inactive | Activity [7]: inactive | Activity [8]: inactive | Kinetic_solubility [9]: Bld

COc1ccc2c(c1)c(CC(=O)N1CCN(CCOCCOCC(=O)N[C@H](C(=O)N3C[C@H](O)C[C@H]3C(=O)N[C@@H](C)c3ccc(-c4scnc4C)cc3)C(C)(C)C)CC1)c(C)n2C(=O)c1ccc(Cl)cc1
CC50 at 72 h [1]: > 125 µM | EC50 [2]: > 25 µM | CC50 at 72 h [13]: 22 µM | solubility kinetic at 1.5 h [9]: 7.7 µM (≈ 7.69 µg/mL)

COc1ccc2c(c1)c(CC(=O)N1CCN(CCCCCC(=O)N[C@H](C(=O)N3C[C@H](O)C[C@H]3C(=O)N[C@@H](C)c3ccc(-c4scnc4C)cc3)C(C)(C)C)CC1)c(C)n2C(=O)c1ccc(Cl)cc1
CC50 at 72 h [1]: > 125 µM | EC50 [2]: > 25 µM | CC50 at 72 h [13]: 20 µM | Kinetic_solubility [9]: Bld

COc1ccc2c(c1)c(CC(=O)O)c(C)n2C(=O)c1ccc(Cl)cc1 [INDOMETHACIN]
Kd [14]: 129 µM

COc1ccc2c(c1)c(CC(=O)NCCN1CCN(CCOCCOCC(=O)N[C@H](C(=O)N3C[C@H](O)C[C@H]3C(=O)N[C@@H](C)c3ccc(-c4scnc4C)cc3)C(C)(C)C)CC1)c(C)n2C(=O)c1ccc(Cl)cc1
CC50 at 72 h [1]: > 125 µM | EC50 [2]: > 25 µM | CC50 at 72 h [13]: 12.3 µM | solubility kinetic at 1.5 h [9]: 26 µM (≈ 27.1 µg/mL)

COc1ccc2c(c1)c(CC(=O)N1CCN(CCC(=O)N[C@H](C(=O)N3C[C@H](O)C[C@H]3C(=O)N[C@@H](C)c3ccc(-c4scnc4C)cc3)C(C)(C)C)CC1)c(C)n2C(=O)c1ccc(Cl)cc1
CC50 at 72 h [1]: > 125 µM | EC50 [2]: > 25 µM | CC50 at 72 h [13]: 13.5 µM | Kinetic_solubility [9]: Bld

COc1ccc2c(c1)c(CC(=O)NCCCCCCCCCCNc1cc3c(cc1F)C(=O)N(C1CCC(=O)NC1=O)C3=O)c(C)n2C(=O)c1ccc(Cl)cc1 (stereo not drawn)
CC50 at 72 h [1]: > 125 µM | EC50 [2]: > 25 µM

COc1ccc2c(c1)c(CC(=O)NCCCN1CCN(CCCNC(=O)CCC(=O)N[C@H](C(=O)N3C[C@H](O)C[C@H]3C(=O)N[C@@H](C)c3ccc(-c4scnc4C)cc3)C(C)(C)C)CC1)c(C)n2C(=O)c1ccc(Cl)cc1
CC50 at 72 h [1]: > 125 µM | EC50 [2]: > 25 µM | CC50 at 72 h [13]: > 125 µM | EC50 [15]: 16 µM | EC50 [16]: > 25 µM | solubility kinetic at 1.5 h [9]: 9.4 µM (≈ 10 µg/mL)

COc1ccc2c(c1)c(CC(=O)NCCN1CCN(C(=O)CCC(=O)N[C@H](C(=O)N3C[C@@H](O)C[C@H]3C(=O)N[C@@H](C)c3ccc(-c4scnc4C)cc3)C(C)(C)C)CC1)c(C)n2C(=O)c1ccc(Cl)cc1
Activity [17]: inactive

COc1ccc2c(c1)c(CC(=O)NCCCCNc1cc3c(cc1F)C(=O)N(C1CCC(=O)NC1=O)C3=O)c(C)n2C(=O)c1ccc(Cl)cc1 (stereo not drawn)
CC50 at 72 h [1]: > 125 µM | EC50 [2]: > 25 µM

COc1ccc2c(c1)c(CC(=O)N1CCN(CC(=O)N[C@H](C(=O)N3C[C@H](O)C[C@H]3C(=O)N[C@@H](C)c3ccc(-c4scnc4C)cc3)C(C)(C)C)CC1)c(C)n2C(=O)c1ccc(Cl)cc1
CC50 at 72 h [1]: > 125 µM | EC50 [2]: 10.8 µM | CC50 at 72 h [13]: > 125 µM | EC50 [15]: 1.6 µM | EC50 [16]: 6.5 µM | Activity [5]: inactive | Activity [6]: inactive | Activity [7]: inactive | Activity [8]: inactive | EC50 [18]: 0.89 µM | CC50 at 72 h [19]: > 125 µM | DC50 [20]: 1.34 µM | Kinetic_solubility [9]: Bld | remaining at 24 h, 1 µM [10]: > 70% | half-life [11]: > 1 h
